From ChEMBL document CHEMBL1828529, “Novel human mPGES-1 inhibitors identified through structure-based virtual screening” (Bioorg Med Chem, 2011)
pIC50: −log10 of the molar value.

The compounds below were run against T1, Prostaglandin E synthase (Homo sapiens, UniProt O14684) (assay: Inhibition of microsomal PGES).
T1 sequence (O14684 whole entry): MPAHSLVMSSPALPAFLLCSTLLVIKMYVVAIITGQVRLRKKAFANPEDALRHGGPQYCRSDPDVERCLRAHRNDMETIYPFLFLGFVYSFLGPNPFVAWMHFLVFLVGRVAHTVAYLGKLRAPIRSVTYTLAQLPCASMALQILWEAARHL
Procedure, shortened: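 Compound was preincubated with enzyme for 15 min at room temperature. PGH2 (1 μM final) was added on ice, and the reaction was stopped after 30 s with SnCl2. PGE2 was measured by EIA against an enzyme-free blank.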

Row | Compound | pIC50
1 | CS(=O)(=O)Nc1ccc([N+](=O)[O-])cc1OC1CCCCC1 [NS-398] | 4.70
2 | CC1=C(CC(=O)O)c2cc(F)ccc2/C1=C\c1ccc([S+](C)[O-])cc1 (centres undefined) | 4.10

What follows are compounds tested against T2, Prostaglandin E synthase (Homo sapiens) (UniProt O14684) (assay: Inhibition of human recombinant microsomal PGES-1 expressed in freestyle 293-f cells assessed as conversion of PGH2 to PGE2 at 10 uM after 15 mins by enzyme immunoassay).
T2 sequence (whole entry): T1 sequence (O14684 whole entry)
Assay type: cell-based
Procedure, shortened: (§1)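 Reaction in 0.2 M sodium phosphate pH 7.2 stock with 0.1 M GSH stock. Enzyme and inhibitor preincubated 15 min at room temperature, then started with cold PGH2 (1 μM final) on ice. Stopped after 30 s with SnCl2 in ethanol. PGE2 measured by enzyme immunoassay against an enzyme-free blank.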

Row | Compound | inhibition
3 | O=[N+]([O-])C(/C=C(\Cl)[N+](=O)[O-])=C(N1CCCCC1)N1CCCCC1 | 15%
4 | O=[N+]([O-])c1cc2c(c([N+](=O)[O-])c1)Nc1ccccc1N=C2c1ccc(Cl)cc1 | 26%
5 | CC(=O)NC(Cc1ccc(C)cc1)C(=O)NC(Cc1ccc(F)cc1)C(=O)N1CCC(OCc2ccccc2)CC1CCCNC(=N)N (centres undefined) | 31%
6 | CCOC(=O)Cn1c(=O)c2c(nc3n2CCCN3c2ccc(OCC)cc2)n(C)c1=O | 39%
7 | COCCN(c1ccc(/C=C2\S/C(=N\c3ccccc3)N(C(C)C(=O)O)C2=O)cc1)c1ccccc1OC (centres undefined) | 83%
8 | CC1CCc2c(sc3ncnc(SC(C)C(=O)O)c23)C1 (centres undefined) | 16%

More lines, now with the values ahead:

Row | inhibition | Compound
9 | 50% | N#CCC(=O)N/N=C(\c1nc2ccc(Cl)cc2nc1O)C(O)c1ccc(Cl)cc1 (centres undefined)
10 | 43% | CC1(C)C(c2ccc(Cl)cc2)N(O)C2(CCCCC2=O)N1O (centres undefined)
11 | 39% | Cc1c(C(=O)O)ccc2c1NC(c1ccc(OCC#N)cc1)C1CC=CC21 (centres undefined)
12 | 20% | O=C(O)CSc1nc2sc3c(c2c(=O)n1Cc1ccccc1)CCCCC3
13 | 10% | CCN1C(=O)C2Cc3c([nH]c4ccccc34)C(c3ccc(Cl)cc3)N2C1=O (centres undefined)

These compounds were tested against T1, Prostaglandin E synthase (assay: Inhibition of human recombinant microsomal PGES-1 expressed in freestyle 293-f cells assessed as conversion of PGH2 to PGE2 after 15 mins by enzyme immunoassay).
Assay type: cell-based
Procedure, shortened: as §1

Row | pIC50 | Compound
14 | 5.46 | COCCN(c1ccc(/C=C2\S/C(=N\c3ccccc3)N(C(C)C(=O)O)C2=O)cc1)c1ccccc1OC (centres undefined)
